Results from ChEMBL document CHEMBL4689842, “EUbOPEN Chemogenomics Library wave 1” (2021).

System: U2OS
Assay: Multiplex assay against U2OS
Format: toxicity, cell-based
Details: human
Summary of the method: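 Per cents of healthy-nucleus cells form the tubulin, mitochondrial-mass and membrane-permeability phenotype values. Live cells were stained at seeding with Hoechst33342, BioTracker Green Microtubule Cytoskeleton Dye, MitoTracker Red and Annexin V Alexa Fluor 680. After compound addition they were imaged on a CQ1 microscope at 37°C and 5% CO2, and CellPathfinder machine-learning gating split them into Hoechst high-intensity objects or normal cells, normal cells into healthy, pyknosed or fragmented nuclei, and pyknosed cells into mitotic or apoptotic.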

[1] = 12 h, 1 µM, compound concentration 1 uM, replicate 1
[2] = 12 h, 1 µM, compound concentration 1 uM, replicate 2
[3] = 12 h, 10 µM, compound concentration 10 uM, replicate 1
[4] = 12 h, 10 µM, compound concentration 10 uM, replicate 2
[5] = 24 h, 1 µM, compound concentration 1 uM, replicate 1
[6] = 24 h, 1 µM, compound concentration 1 uM, replicate 2
[7] = 24 h, 10 µM, compound concentration 10 uM, replicate 1
[8] = 24 h, 10 µM, compound concentration 10 uM, replicate 2
[9] = 48 h, 1 µM, compound concentration 1 uM, replicate 1
[10] = 48 h, 1 µM, compound concentration 1 uM, replicate 2
[11] = 48 h, 10 µM, compound concentration 10 uM, replicate 1
[12] = 48 h, 10 µM, compound concentration 10 uM, replicate 2

Structure (SMILES): CN1CCN(Cc2ccc(Nc3ncc(Cl)c(Nc4ccccc4S(=O)(=O)N(C)C)n3)cc2)CC1 [DUBERMATINIB]
- Population Apoptotic (%) [1]: 73%
- Population Fragmented Nuclei (%) [1]: 20%
- Population Healthy Nuclei (%) [1]: 51%
- Population Hoechst High Intensity Objects (%) [1]: 11%
- Population Membrane Permeable-Phenotype (%) [1]: 6%
- Population Mitochondria Different-Phenotype (%) [1]: 9%
- Population Mitotic Cells (%) [1]: 26%
- Population Normal (%) [1]: 88%
- Population Pyknosed Nuclei (%) [1]: 27%
- Population Tubulin-Different-Phenotype (%) [1]: 6%
- Total Cell Count [1]: 172
- Population Apoptotic (%) [2]: 100%
- Population Fragmented Nuclei (%) [2]: 13%
- Population Healthy Nuclei (%) [2]: 83%
- Population Hoechst High Intensity Objects (%) [2]: 10%
- Population Membrane Permeable-Phenotype (%) [2]: 4%
- Population Mitochondria Different-Phenotype (%) [2]: 16%
- Population Mitotic Cells (%) [2]: 0%
- Population Normal (%) [2]: 89%
- Population Pyknosed Nuclei (%) [2]: 2%
- Population Tubulin-Different-Phenotype (%) [2]: 11%
- Total Cell Count [2]: 65
- Population Apoptotic (%) [3]: 78%
- Population Fragmented Nuclei (%) [3]: 25%
- Population Healthy Nuclei (%) [3]: 44%
- Population Hoechst High Intensity Objects (%) [3]: 12%
- Population Membrane Permeable-Phenotype (%) [3]: 9%
- Population Mitochondria Different-Phenotype (%) [3]: 40%
- Population Mitotic Cells (%) [3]: 21%
- Population Normal (%) [3]: 87%
- Population Pyknosed Nuclei (%) [3]: 29%
- Population Tubulin-Different-Phenotype (%) [3]: 28%
- Total Cell Count [3]: 140
- Population Apoptotic (%) [4]: 73%
- Population Fragmented Nuclei (%) [4]: 45%
- Population Healthy Nuclei (%) [4]: 31%
- Population Hoechst High Intensity Objects (%) [4]: 9%
- Population Membrane Permeable-Phenotype (%) [4]: 28%
- Population Mitochondria Different-Phenotype (%) [4]: 38%
- Population Mitotic Cells (%) [4]: 26%
- Population Normal (%) [4]: 90%
- Population Pyknosed Nuclei (%) [4]: 22%
- Population Tubulin-Different-Phenotype (%) [4]: 42%
- Total Cell Count [4]: 91
- Population Apoptotic (%) [5]: 88%
- Population Fragmented Nuclei (%) [5]: 29%
- Population Healthy Nuclei (%) [5]: 45%
- Population Hoechst High Intensity Objects (%) [5]: 10%
- Population Membrane Permeable-Phenotype (%) [5]: 11%
- Population Mitochondria Different-Phenotype (%) [5]: 14%
- Population Mitotic Cells (%) [5]: 11%
- Population Normal (%) [5]: 90%
- Population Pyknosed Nuclei (%) [5]: 25%
- Population Tubulin-Different-Phenotype (%) [5]: 4%
- Total Cell Count [5]: 188
- Population Apoptotic (%) [6]: 0%
- Population Fragmented Nuclei (%) [6]: 11%
- Population Healthy Nuclei (%) [6]: 83%
- Population Hoechst High Intensity Objects (%) [6]: 6%
- Population Membrane Permeable-Phenotype (%) [6]: 4%
- Population Mitochondria Different-Phenotype (%) [6]: 36%
- Population Mitotic Cells (%) [6]: 100%
- Population Normal (%) [6]: 93%
- Population Pyknosed Nuclei (%) [6]: 4%
- Population Tubulin-Different-Phenotype (%) [6]: 14%
- Total Cell Count [6]: 70
- Population Apoptotic (%) [7]: 84%
- Population Fragmented Nuclei (%) [7]: 38%
- Population Healthy Nuclei (%) [7]: 24%
- Population Hoechst High Intensity Objects (%) [7]: 19%
- Population Membrane Permeable-Phenotype (%) [7]: 4%
- Population Mitochondria Different-Phenotype (%) [7]: 45%
- Population Mitotic Cells (%) [7]: 15%
- Population Normal (%) [7]: 80%
- Population Pyknosed Nuclei (%) [7]: 37%
- Population Tubulin-Different-Phenotype (%) [7]: 22%
- Total Cell Count [7]: 150
- Population Apoptotic (%) [8]: 95%
- Population Fragmented Nuclei (%) [8]: 30%
- Population Healthy Nuclei (%) [8]: 33%
- Population Hoechst High Intensity Objects (%) [8]: 14%
- Population Membrane Permeable-Phenotype (%) [8]: 55%
- Population Mitochondria Different-Phenotype (%) [8]: 55%
- Population Mitotic Cells (%) [8]: 4%
- Population Normal (%) [8]: 85%
- Population Pyknosed Nuclei (%) [8]: 36%
- Population Tubulin-Different-Phenotype (%) [8]: 65%
- Total Cell Count [8]: 87
- Population Apoptotic (%) [9]: 82%
- Population Fragmented Nuclei (%) [9]: 29%
- Population Healthy Nuclei (%) [9]: 44%
- Population Hoechst High Intensity Objects (%) [9]: 8%
- Population Membrane Permeable-Phenotype (%) [9]: 8%
- Population Mitochondria Different-Phenotype (%) [9]: 28%
- Population Mitotic Cells (%) [9]: 17%
- Population Normal (%) [9]: 91%
- Population Pyknosed Nuclei (%) [9]: 25%
- Population Tubulin-Different-Phenotype (%) [9]: 11%
- Total Cell Count [9]: 217
- Population Apoptotic (%) [10]: 100%
- Population Fragmented Nuclei (%) [10]: 16%
- Population Healthy Nuclei (%) [10]: 78%
- Population Mitochondria Different-Phenotype (%) [10]: 37%
- Population Mitotic Cells (%) [10]: 0%
- Population Pyknosed Nuclei (%) [10]: 4%
- Population Tubulin-Different-Phenotype (%) [10]: 17%
- Total Cell Count [10]: 87
- Population Apoptotic (%) [11]: 92%
- Population Fragmented Nuclei (%) [11]: 40%
- Population Healthy Nuclei (%) [11]: 8%
- Population Hoechst High Intensity Objects (%) [11]: 30%
- Population Membrane Permeable-Phenotype (%) [11]: 33%
- Population Mitochondria Different-Phenotype (%) [11]: 50%
- Population Mitotic Cells (%) [11]: 7%
- Population Normal (%) [11]: 69%
- Population Pyknosed Nuclei (%) [11]: 51%
- Population Tubulin-Different-Phenotype (%) [11]: 33%
- Total Cell Count [11]: 146
- Population Apoptotic (%) [12]: 85%
- Population Fragmented Nuclei (%) [12]: 24%
- Population Healthy Nuclei (%) [12]: 49%
- Population Hoechst High Intensity Objects (%) [12]: 20%
- Population Membrane Permeable-Phenotype (%) [12]: 80%
- Population Mitochondria Different-Phenotype (%) [12]: 84%
- Population Mitotic Cells (%) [12]: 14%
- Population Normal (%) [12]: 79%
- Population Pyknosed Nuclei (%) [12]: 26%
- Population Tubulin-Different-Phenotype (%) [12]: 76%
- Total Cell Count [12]: 104
